Assays:
Cavia porcellus = organism: Cavia porcellus; assay: Dose representing 50% inhibition of positive chronotropic response to histamine in guinea pig atrium (5 x 10e -6M); type: functional; details: Cardiac atrium, read-out: ED50 (the source's name)
In short: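 Isolated right atria from guinea pig, three to four preparations per compound. Test agent added 10 min ahead of histamine (5 × 10⁻⁶ M). Read-out is inhibition of the histamine-induced rise in atrial rate. Percent inhibition plotted against log concentration, and the 50%-inhibiting dose read from that curve; means ± SE.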

Canis familiaris = assay: Reduction in acid response to histamine(160 ug/kg/h i.v.) in anesthetized dogs with acute gastric fistula.; type: functional; details: Canis lupus familiaris, Stomach, iv
In short: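 Mongrel dogs of 8–10 kg, fasted 24 h and anesthetized with pentobarbital 30 mg/kg i.v. Pylorus and esophagus ligated, with a stainless steel cannula in the stomach. Histamine infused at 160 μg/(kg h), drugs given i.v., gastric juice collected every 15 min. Inhibition taken from predrug minus minimum acid output (within 45 min). ED50 from a semilog dose-response plot.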

## N#CNC(=N)CCSCc1ccc(CN2CCCCC2)o1
Cavia porcellus
  EC50: 35 µM

## CC(=N)Nc1nc(CSCCC(=N)NC#N)cs1
Cavia porcellus
  EC50: 9.1 µM

## N#CNC(=N)CCSCc1noc(NC(=N)N)n1
Cavia porcellus
  EC50: > 100 µM

## CN(C)Cc1ccc(CSCCC(=N)NC#N)s1
Cavia porcellus
  EC50: 13 µM
Canis familiaris
  ED50: 4.4 mg/kg

## CN(C)Cc1cccc(OCCCC(=N)NC#N)c1
Cavia porcellus
  EC50: 20 µM
Canis familiaris
  ED50: 9 mg/kg

## NC(=O)CCSCc1csc(N=C(N)N)n1
Cavia porcellus
  EC50: 1 µM

## N#CNC(=N)CCSCc1ccccn1
Cavia porcellus
  EC50: > 100 µM

## C/N=C(/NC)Nc1nc(CSCCC(=N)NC#N)cs1
Cavia porcellus
  EC50: > 100 µM

## C/N=C(/CCSCc1[nH]cnc1C)NC#N
Cavia porcellus
  EC50: > 100 µM

## N#C/N=C(\N)CCSCc1csc(N)n1
Cavia porcellus
  EC50: > 100 µM

## N#CNC(=N)CCCOc1cccc(CN2CCCCC2)c1
Cavia porcellus
  EC50: 4.7 µM
Canis familiaris
  ED50: 2.3 mg/kg

## N#CNC(=N)CCSCc1csc(NC(=N)N)n1
Cavia porcellus
  EC50: 0.18 µM
Canis familiaris
  ED50: 0.018 mg/kg

## C/N=C(/N)Nc1nc(CSCCC(=N)NC#N)cs1
Cavia porcellus
  EC50: 1.2 µM

## Cc1[nH]cnc1CSCCC(=N)NC#N
Cavia porcellus
  EC50: > 100 µM

## CN(C)Nc1nc(CSCCC(=N)NC#N)cs1
Cavia porcellus
  EC50: > 100 µM

## N#CNC(=N)CCSCc1ccc(CN2CCOCC2)o1
Cavia porcellus
  EC50: > 100 µM

## N#CNC(=N)CCCCc1csc(NC(=N)N)n1
Cavia porcellus
  EC50: 0.12 µM
Canis familiaris
  ED50: 0.022 mg/kg

## N#CNC(=N)CCSCc1nc[nH]n1
Cavia porcellus
  EC50: > 100 µM

## N#CNC(=N)CCCOc1cccc(CN2CCCC2)c1
Cavia porcellus
  EC50: 13 µM
Canis familiaris
  ED50: 3.5 mg/kg

## CN(C)Cc1ccc(CSCCC(=N)NC#N)o1
Cavia porcellus
  EC50: 2.1 µM
Canis familiaris
  ED50: 0.28 mg/kg

## C/N=C(/CCSCc1ccc(CN(C)C)o1)NC#N
Cavia porcellus
  EC50: 170 µM
Canis familiaris
  ED50: > 10 mg/kg

## C/N=C(/CCSCc1csc(N=C(N)N)n1)NC#N
Cavia porcellus
  EC50: 0.98 µM
Canis familiaris
  ED50: 0.39 mg/kg

## C#CC/N=C(/CCSCc1nc[nH]c1C)NC#N
Cavia porcellus
  EC50: > 100 µM

## Cc1[nH]cnc1CSCCC(=N)NC(N)=O.Cl.Cl
Cavia porcellus
  EC50: 0.9 µM
Canis familiaris
  ED50: 0.22 mg/kg

## CCc1[nH]cnc1CSCCC(=N)NC(N)=O.Cl.Cl
Cavia porcellus
  EC50: 2 µM
Canis familiaris
  ED50: 0.33 mg/kg

## N=C(N)Nc1nc(CSCCC(=N)NC(N)=O)no1
Cavia porcellus
  EC50: 26 µM

## CC(=N)Nc1nc(CSCCC(=N)NC(N)=O)cs1
Cavia porcellus
  EC50: 2.5 µM

## C/N=C(/N)Nc1nc(CSCCC(=N)NC(N)=O)cs1.Cl.Cl
Cavia porcellus
  EC50: 0.32 µM
Canis familiaris
  ED50: 0.046 mg/kg

## N=C(CCSCc1[nH]cnc1C(F)(F)F)NC(N)=O
Cavia porcellus
  EC50: > 100 µM

## Cl.Cl.N=C(CCSCc1ccccn1)NC(N)=O
Cavia porcellus
  EC50: 12 µM
Canis familiaris
  ED50: 2.5 mg/kg

## Cl.Cl.N=C(CCSCc1nc[nH]n1)NC(N)=O
Cavia porcellus
  EC50: 41 µM
Canis familiaris
  ED50: 6.9 mg/kg

## Cl.Cl.N=C(CCSCc1c[nH]cn1)NC(N)=O
Cavia porcellus
  EC50: 5.3 µM
Canis familiaris
  ED50: 1.3 mg/kg

## Cl.Cl.N=C(N)Nc1nc(CSCCC(=N)NC(N)=O)cs1
Cavia porcellus
  EC50: 0.074 µM
Canis familiaris
  ED50: 0.0064 mg/kg

## CN/C(=N\CCSCc1nc[nH]c1C)NC#N [CIMETIDINE]
Cavia porcellus
  EC50: 2.7 µM
Canis familiaris
  ED50: 0.33 mg/kg
